Measured values as given in ChEMBL document CHEMBL1123853, “A novel class of cardiotonics. Synthesis and pharmacological properties of [4-(substituted-amino)phenyl]pyridazinones and related derivatives” (1987).

How the values were obtained:
[1] = species on record: Canis familiaris; test: Positive inotropic in the isolated papillary muscle of the dog.; assay type: functional, Canis lupus familiaris
In short: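 Right ventricular anterior papillary muscle with septum, from mongrel dogs (7–12 kg, pentobarbital 30 mg/kg iv). It was perfused at about 100 mmHg via the septal artery with blood from a heparinized donor dog and paced at 120/min (1 ms pulses, about 1.5× threshold). Isometric tension was recorded. Saline solutions were injected intra-arterially, with amrinone as reference. ED15 (15% rise in developed tension) was taken from log dose-response curves. Results are mean ± SEM (n = 7) or mean ± range (n = 2).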

[2] = tested on: Canis familiaris; test: Inotropic activity determined by evaluating the % change in contractile force (CF) of right ventricle at a dose of 100 ug/kg administered intravenously […]; assay type: functional, Canis lupus familiaris, Heart right ventricle
In short: (§1)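 Mongrel dogs of either sex, 7–15 kg, anesthetized with sodium pentobarbital (30 mg/kg iv), open-chest, intubated and ventilated on room air. Compounds given intravenously. A femoral artery catheter with pressure transducer recorded SBP and DBP. dP/dtmax, right ventricular contractile force, cardiac output and heart rate were also recorded, as % change at each iv dose.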

[3] = tested on: Canis familiaris; test: Inotropic activity determined by evaluating the % change in Diastolic Blood Pressure (DBP) at a dose of 30 ug/kg administered intravenously […]; assay type: functional, Canis lupus familiaris; in short: as §1
[4] = tested on: Canis familiaris; test: Inotropic activity determined by evaluating the % change in Heart Rate (HR) at a dose of 100 ug/kg administered intravenously […]; assay type: functional, Canis lupus familiaris; in short: as §1
[5] = tested on: Canis familiaris; test: Inotropic activity determined by evaluating the % change in Heart Rate (HR) at a dose of 30 ug/kg administered intravenously […]; assay type: functional, Canis lupus familiaris; in short: as §1
[6] = tested on: Canis familiaris; test: Inotropic activity determined by evaluating the % change in Cardiac out put (CO)at a dose of 30 ug/kg administered intravenously […]; assay type: functional, Canis lupus familiaris; in short: as §1
[7] = tested on: Canis familiaris; test: Inotropic activity determined by evaluating the % change in Diastolic Blood Pressure (DBP) at a dose of 100 ug/kg administered intravenously […]; assay type: functional, Canis lupus familiaris; in short: as §1
[8] = species on record: Canis familiaris; test: Positive inotropic activity determined in the […](that produced 30% increase in dose- response curves [dP/dt(max)]); assay type: functional; conditions: Canis lupus familiaris
In short: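 In the anesthetized open-chest dog (mongrel, 7–15 kg, pentobarbital 30 mg/kg iv, ventilated on room air), compounds were given intravenously and LV dP/dtmax was recorded. The dose giving a 30% rise in dP/dtmax was read from the dose-response curves. Results are mean ± SEM (n = 3) or mean ± range (n = 2).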

[9] = tested on: Canis familiaris; test: Inotropic activity determined by evaluating the % change in Systolic Blood Pressure (SBP) at a dose of 100 ug/kg administered intravenously […]; assay type: functional, Canis lupus familiaris, Muscle tissue; in short: as §1
[10] = tested on: Canis familiaris; test: Inotropic activity determined by evaluating the % change in contractile force (CF) of right ventricle at a dose of 30 ug/kg administered intravenously […]; assay type: functional, Canis lupus familiaris, Heart right ventricle; in short: as §1
[11] = tested on: Canis familiaris; test: Inotropic activity determined by evaluating the % change in Cardiac out put (CO)at a dose of 100 ug/kg administered intravenously […]; assay type: functional, Canis lupus familiaris; in short: as §1
[12] = tested on: Canis familiaris; test: Inotropic activity determined by evaluating the maximum rate of rise in left ventricular pressure at a dose of 100 ug/kg administered intravenously […]; assay type: functional, Canis lupus familiaris, Muscle tissue; in short: as §1
[13] = tested on: Canis familiaris; test: Inotropic activity determined by evaluating the maximum rate of rise in left ventricular pressure at a dose of 30 ug/kg administered intravenously […]; assay type: functional, Canis lupus familiaris, Muscle tissue; in short: as §1
[14] = tested on: Canis familiaris; test: Inotropic activity determined by evaluating the % change in Systolic Blood Pressure (SBP) at a dose of 30 ug/kg administered intravenously […]; assay type: functional, Canis lupus familiaris, Muscle tissue; in short: as §1
[15] = tested on: Canis familiaris; test: Inotropic activity determined by evaluating the % change in contractile force (CF) of right ventricle at a dose of 10 ug/kg administered intravenously […]; assay type: functional, Canis lupus familiaris, Heart right ventricle; in short: as §1
[16] = tested on: Canis familiaris; test: Inotropic activity determined by evaluating the % change in Heart Rate (HR) at a dose of 10 ug/kg administered intravenously […]; assay type: functional, Canis lupus familiaris; in short: as §1
[17] = tested on: Canis familiaris; test: Inotropic activity determined by evaluating the % change in Cardiac out put (CO)at a dose of 10 ug/kg administered intravenously […]; assay type: functional, Canis lupus familiaris; in short: as §1
[18] = tested on: Canis familiaris; test: Inotropic activity determined by evaluating the % change in Diastolic Blood Pressure (DBP) at a dose of 10 ug/kg administered intravenously […]; assay type: functional, Canis lupus familiaris; in short: as §1
[19] = tested on: Canis familiaris; test: Inotropic activity determined by evaluating the % change in Systolic Blood Pressure (SBP) at a dose of 10 ug/kg administered intravenously […]; assay type: functional, Canis lupus familiaris; in short: as §1
[20] = tested on: Canis familiaris; test: Inotropic activity determined by evaluating the maximum rate of rise in left ventricular pressure at a dose of 10 ug/kg administered intravenously […]; assay type: functional, Canis lupus familiaris, Muscle tissue; in short: as §1
[21] = tested on: Canis familiaris; test: Inotropic activity determined by evaluating the % change in Heart Rate (HR) at a dose of 300 ug/kg administered intravenously […]; assay type: functional, Canis lupus familiaris, Muscle tissue; in short: as §1
[22] = tested on: Canis familiaris; test: Inotropic activity determined by evaluating the % change in Cardiac out put (CO)at a dose of 300 ug/kg administered intravenously […]; assay type: functional, Canis lupus familiaris; in short: as §1
[23] = tested on: Canis familiaris; test: Inotropic activity determined by evaluating the % change in Diastolic Blood Pressure (DBP) at a dose of 300 ug/kg administered intravenously […]; assay type: functional, Canis lupus familiaris; in short: as §1
[24] = tested on: Canis familiaris; test: Inotropic activity determined by evaluating the % change in contractile force (CF) of right ventricle at a dose of 300 ug/kg administered intravenously […]; assay type: functional, Canis lupus familiaris, Heart right ventricle; in short: as §1
[25] = tested on: Canis familiaris; test: Inotropic activity determined by evaluating the maximum rate of rise in left ventricular pressure at a dose of 300 ug/kg administered intravenously […]; assay type: functional, Canis lupus familiaris, Muscle tissue; in short: as §1
[26] = tested on: Canis familiaris; test: Inotropic activity determined by evaluating the % change in Systolic Blood Pressure (SBP) at a dose of 300 ug/kg administered intravenously […]; assay type: functional, Canis lupus familiaris, Muscle tissue; in short: as §1

Row | Structure (SMILES) | ED15 [1] | Change of CF [2] | Change of DBP [3] | Change of HR [4] | Change of HR [5] | Change of CO [6] | Change of DBP [7] | ED30 [8] | Change of SBP [9] | Change of CF [10] | Change of CO [11] | dP/dt [12] | dP/dt [13] | Change of SBP [14] | other results
1 | CC(Nc1ccc(C2=NNC(=O)CC2)cc1)c1ccncc1 (centres undefined) | 33 µg |  |  |  |  |  |  |  |  |  |  |  |  |  | 
2 | CN(C)c1ccc(CNc2ccc(C3=NNC(=O)CC3)cc2)cc1 | >300 µg |  |  |  |  |  |  |  |  |  |  |  |  |  | 
3 | O=C1CCC(c2ccc(NCc3ccncc3)cc2)=NN1 | >300 µg |  |  |  |  |  |  |  |  |  |  |  |  |  | 
4 | O=C1CCC(c2ccc(NCc3cccnc3)cc2)=NN1 | 86 µg |  |  |  |  |  |  |  |  |  |  |  |  |  | 
5 | O=C1CCC(c2ccc(NCc3ccnc4ccccc34)cc2)=NN1 | >300 µg |  |  |  |  |  |  |  |  |  |  |  |  |  | 
6 | CC1CC(c2ccc(Nc3ccncc3)cc2)=NNC1=O.Cl (centres undefined) | 4.7 µg | 52.9% | -9.8% | 17.3% | 4.6% | 10.3% | -26.1% | 0.072 mg/kg | -14.6% | 22.5% | 23.3% | 43.8% | 24.2% | -5.9% | 
7 | CC1CC(=O)NN=C1c1ccc(Nc2ccccn2)cc1.Cl (centres undefined) | 3.2 µg |  | -31% |  | 8.9% | 15.8% |  | 0.022 mg/kg |  | 44.4% |  |  | 46.4% | -17.6% | Change of CF [15]: 19.5%; Change of HR [16]: 5.3%; Change of CO [17]: 12.7%; Change of DBP [18]: -22.4%; Change of SBP [19]: -14.1%; dP/dt [20]: 19.3%
8 | Cl.O=C1CCC(c2ccc(Nc3ccnc4ccccc34)cc2)=NN1 | >300 µg |  |  |  |  |  |  |  |  |  |  |  |  |  | 
9 | CCC1CC(=O)NN=C1c1ccc(Nc2ccncc2)cc1.Cl (centres undefined) | 23 µg | 23.7% |  | 12% |  |  | -15.1% | 0.256 mg/kg | -8.8% |  | 15.2% | 20.4% |  |  | Change of HR [21]: 22.5%; Change of CO [22]: 19.2%; Change of DBP [23]: -18.3%; Change of CF [24]: 35.7%; dP/dt [25]: 34.8%; Change of SBP [26]: -11.1%
10 | CC1CC(=O)NN=C1c1ccc(N(C)c2ccncc2)cc1.Cl (centres undefined) | 18.5 µg | 41.2% | -3.2% | 22.8% | 2.6% | 8.9% | -13.9% | > 0.1 mg/kg | -5.5% | 13% | 13.3% | 27.5% | 11% | -0.6% | 
11 | CN(c1ccc(C2=NNC(=O)CC2)cc1)c1ccccn1.Cl | 5.6 µg | 37.7% | -9.6% | 9.5% | 4.5% | 13.2% | -17.8% | > 0.1 mg/kg | -10.5% | 16.5% | 18.7% | 32.5% | 14.3% | -6.3% | 
12 | Cl.O=C1CCC(c2ccc(Nc3ccccn3)cc2)=NN1 | 17.5 µg | 40.5% | -15.6% | 16.7% | 6.7% | 13.9% | -25.5% | 0.106 mg/kg | -27.2% | 22% | 22.1% | 37.8% | 16.1% | -13.7% | 
13 | Cl.O=C1CCC(c2ccc(Nc3ncccn3)cc2)=NN1 | 165 µg |  |  |  |  |  |  |  |  |  |  |  |  |  | 
14 | CN(c1ccncc1)c1ccc(C2=NNC(=O)CC2)cc1.Cl | 38 µg | 11% |  | 1.4% |  |  | -4% | > 0.3 mg/kg | -2.1% |  | 5.9% | 13.6% |  |  | Change of HR [21]: 2.7%; Change of CO [22]: 8.7%; Change of DBP [23]: -10.3%; Change of CF [24]: 20%; dP/dt [25]: 17.8%; Change of SBP [26]: -5.8%
15 | O=C1CCC(c2ccc(-n3ccnc3)cc2)=NN1 [IMAZODAN] |  | 83.8% | -16.5% | 16.1% | 8.1% | 26.3% | -28.3% | 0.046 mg/kg | -16.9% | 42.2% | 35.5% | 49.3% | 22.3% | -9.6% | Change of CF [15]: 13.8%; Change of HR [16]: 3.6%; Change of CO [17]: 11.2%; Change of DBP [18]: -8.1%; Change of SBP [19]: -4.8%; dP/dt [20]: 10.3%
